The values below come from ChEMBL document CHEMBL1153370, “New pyridazine derivatives: synthesis, chemistry and biological activity” (2009).

The first experiment deals with Candida albicans. As to the kind of experiment: Antifungal activity Candida albicans ATCC 10231 after 48 hrs at 28 degC by agar diffusion technique. It is filed as functional.
Details: not given
The essentials:
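Fungi were maintained on Mueller Hinton agar and tested by diffusion on agar seeded with the organism. After 48 h incubation at 28 °C, the inhibition zone diameter (mm, mean) was measured.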
Regarding `Cc1ccc(C(=O)C[n+]2ccccn2)cc1.[Br-]`, the “Diameter of inhibition zone” value is listed as 27 mm.
On to `O=C(c1ccc(Cl)cc1)[C@H]1[C@@H]2C(=O)N(c3ccccc3)C(=O)[C@@H]2[C@@H]2C=CC=NN21`, for which the “Diameter of inhibition zone” value amounted to 34 mm.
On the same count and under the same terms, to `COC(=O)c1c(C(=O)OC)c2cccnn2c1C(=O)c1ccc(F)cc1` belongs 21 mm; to `COC(=O)[C@@H]1[C@H](C(=O)OC)[C@H](C(=O)c2ccc(F)cc2)N2N=CC=C[C@@H]12`, 24 mm.
Still for that read-out and setting: to `O=C(c1ccc(F)cc1)[C@H]1[C@@H]2C(=O)N(c3ccccc3)C(=O)[C@@H]2[C@@H]2C=CC=NN21` belongs 25 mm.
Still for that read-out and setting: to `Cc1ccc(C(=O)[C@@H]2C[C@H](C#N)[C@@H]3C=CC=NN23)cc1` belongs 30 mm.
As to `CCOC(=O)c1cc(C(=O)c2ccc(C)cc2)n2ncccc12`, the “Diameter of inhibition zone” value turned out to be 28 mm.
On the same count and under the same terms, to `COC(=O)[C@H]1[C@H](C(=O)OC)[C@H](C(=O)c2ccc(F)cc2)N2N=CC=C[C@@H]12` belongs 27 mm.
Still for that read-out and setting: to `COC(=O)[C@H]1[C@H](C(=O)OC)[C@H](C(=O)c2ccc(C)cc2)N2N=CC=C[C@@H]12` belongs 29 mm.
As to `O=C(C[n+]1ccccn1)c1ccc(Cl)cc1.[Br-]`, the “Diameter of inhibition zone” value is reported as 29 mm.

The next experiment deals with Micrococcus luteus. Description: Antibacterial activity Sarcina lutea ATCC 9341 at 30 ug/disk after 24 hrs at 30 degC by agar diffusion technique. The conditions noted are these: ATCC 9341, 24 h, read-out: Diameter of inhibition zone. It is filed as functional. A digest of the protocol: (§1)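 Agar diffusion method. Bacteria were maintained on Mueller Hinton agar, and the agar medium was inoculated with each test organism. Plates were incubated 24 h at 30 °C, then the diameter of the inhibition zone was measured in mm and reported as the mean diameter.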
Take `O=C(N[C@H](CO)[C@H](O)c1ccc([N+](=O)[O-])cc1)C(Cl)Cl` [CHLORAMPHENICOL]: the zone of inhibition at 30 µg/disc is 40 mm.

A further experiment has as its system Bacillus subtilis. As to the kind of experiment: Antibacterial activity Bacillus subtilis at 30 ug/disk after 24 hrs at 30 degC by agar diffusion technique. It is filed as functional. The note with it: read-out: Diameter of inhibition zone. A digest of the protocol:
as §1
Turning to `O=C(N[C@H](CO)[C@H](O)c1ccc([N+](=O)[O-])cc1)C(Cl)Cl` [CHLORAMPHENICOL], the zone of inhibition at 30 µg/disc worked out at 26 mm.

For a further experiment, the system named is Bacillus subtilis. As to the kind of experiment: Antibacterial activity Bacillus subtilis after 24 hrs at 30 degC by agar diffusion technique. It is filed as functional.
Details: not given
A digest of the protocol: as §1
As for `Cc1ccc(C(=O)C[n+]2ccccn2)cc1.[Br-]`, the “Diameter of inhibition zone” value is given as 40 mm.
The same measure, in the same setting: to `O=C(c1ccc(Cl)cc1)[C@H]1[C@@H]2C(=O)N(c3ccccc3)C(=O)[C@@H]2[C@@H]2C=CC=NN21` belongs 28 mm.
The same measure, in the same setting: to `COC(=O)c1c(C(=O)OC)c2cccnn2c1C(=O)c1ccc(F)cc1` belongs 23 mm; to `COC(=O)[C@@H]1[C@H](C(=O)OC)[C@H](C(=O)c2ccc(F)cc2)N2N=CC=C[C@@H]12`, 37 mm.
As to `O=C(c1ccc(F)cc1)[C@H]1[C@@H]2C(=O)N(c3ccccc3)C(=O)[C@@H]2[C@@H]2C=CC=NN21`, the “Diameter of inhibition zone” value amounted to 28 mm.
On the same count and under the same terms, to `Cc1ccc(C(=O)[C@@H]2C[C@H](C#N)[C@@H]3C=CC=NN23)cc1` belongs 39 mm; to `CCOC(=O)c1cc(C(=O)c2ccc(C)cc2)n2ncccc12`, 37 mm; to `COC(=O)[C@H]1[C@H](C(=O)OC)[C@H](C(=O)c2ccc(F)cc2)N2N=CC=C[C@@H]12`, 35 mm.
Still for that read-out and setting: to `COC(=O)[C@H]1[C@H](C(=O)OC)[C@H](C(=O)c2ccc(C)cc2)N2N=CC=C[C@@H]12` belongs 38 mm.
`O=C(C[n+]1ccccn1)c1ccc(Cl)cc1.[Br-]`: the “Diameter of inhibition zone” value turned out to be 32 mm.

The next experiment relates to Escherichia coli. As to the kind of experiment: Antibacterial activity Escherichia coli ATCC 25922 at 30 ug/disk after 24 hrs at 30 degC by agar diffusion technique. The conditions noted are these: ATCC 25922, 24 h, read-out: Diameter of inhibition zone. It counts as functional. A digest of the protocol: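 Agar diffusion method; organisms kept on Mueller Hinton agar, and agar media were inoculated with the test culture. Bacterial plates incubated 24 h at 30 °C, then diameter of the inhibition zone measured in mm (mean diameter).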
With `O=C(N[C@H](CO)[C@H](O)c1ccc([N+](=O)[O-])cc1)C(Cl)Cl` [CHLORAMPHENICOL], the zone of inhibition at 30 µg/disc worked out at 25 mm.

A further experiment concerns Escherichia coli. Description: Antibacterial activity Escherichia coli ATCC 25922 after 24 hrs at 30 degC by agar diffusion technique. It counts as functional.
Details: not given
The essentials: as §1
Consider `Cc1ccc(C(=O)C[n+]2ccccn2)cc1.[Br-]`, for which the “Diameter of inhibition zone” value was determined as 25 mm.
The same measure, in the same setting: to `O=C(c1ccc(Cl)cc1)[C@H]1[C@@H]2C(=O)N(c3ccccc3)C(=O)[C@@H]2[C@@H]2C=CC=NN21` belongs 28 mm.
For `COC(=O)c1c(C(=O)OC)c2cccnn2c1C(=O)c1ccc(F)cc1`, the “Diameter of inhibition zone” value is given as 21 mm.
As to `COC(=O)[C@@H]1[C@H](C(=O)OC)[C@H](C(=O)c2ccc(F)cc2)N2N=CC=C[C@@H]12`, the “Diameter of inhibition zone” value was determined as 35 mm.
The same measure, in the same setting: to `O=C(c1ccc(F)cc1)[C@H]1[C@@H]2C(=O)N(c3ccccc3)C(=O)[C@@H]2[C@@H]2C=CC=NN21` belongs 25 mm; to `Cc1ccc(C(=O)[C@@H]2C[C@H](C#N)[C@@H]3C=CC=NN23)cc1`, 23 mm; to `CCOC(=O)c1cc(C(=O)c2ccc(C)cc2)n2ncccc12`, 25 mm.
Same read-out and setting: to `COC(=O)[C@H]1[C@H](C(=O)OC)[C@H](C(=O)c2ccc(F)cc2)N2N=CC=C[C@@H]12` belongs 35 mm; to `COC(=O)[C@H]1[C@H](C(=O)OC)[C@H](C(=O)c2ccc(C)cc2)N2N=CC=C[C@@H]12`, 37 mm; to `O=C(C[n+]1ccccn1)c1ccc(Cl)cc1.[Br-]`, 36 mm.

A further experiment relates to Pseudomonas aeruginosa. As to the kind of experiment: Antibacterial activity Pseudomonas aeruginosa at 30 ug/disk after 24 hrs at 30 degC by agar diffusion technique. It counts as functional. The note with it: read-out: Diameter of inhibition zone. A digest of the protocol: as §1
Take `O=C(N[C@H](CO)[C@H](O)c1ccc([N+](=O)[O-])cc1)C(Cl)Cl` [CHLORAMPHENICOL]: the zone of inhibition at 30 µg/disc came to 19 mm.

In a further experiment the test system is Staphylococcus aureus. As to the kind of experiment: Antibacterial activity Staphylococcus aureus ATCC 25923 after 24 hrs at 30 degC by agar diffusion technique. It counts as functional.
Details: not given
A digest of the protocol: as §1
For the compound `Cc1ccc(C(=O)C[n+]2ccccn2)cc1.[Br-]`, the “Diameter of inhibition zone” value is 47 mm.
Still for that read-out and setting: to `O=C(c1ccc(Cl)cc1)[C@H]1[C@@H]2C(=O)N(c3ccccc3)C(=O)[C@@H]2[C@@H]2C=CC=NN21` belongs 28 mm.
With `COC(=O)c1c(C(=O)OC)c2cccnn2c1C(=O)c1ccc(F)cc1`, the “Diameter of inhibition zone” value is 27 mm.
`COC(=O)[C@@H]1[C@H](C(=O)OC)[C@H](C(=O)c2ccc(F)cc2)N2N=CC=C[C@@H]12`: the “Diameter of inhibition zone” value worked out at 29 mm.
For the compound `O=C(c1ccc(F)cc1)[C@H]1[C@@H]2C(=O)N(c3ccccc3)C(=O)[C@@H]2[C@@H]2C=CC=NN21`, the “Diameter of inhibition zone” value was 27 mm.
Still for that read-out and setting: to `Cc1ccc(C(=O)[C@@H]2C[C@H](C#N)[C@@H]3C=CC=NN23)cc1` belongs 46 mm.
Still for that read-out and setting: to `CCOC(=O)c1cc(C(=O)c2ccc(C)cc2)n2ncccc12` belongs 40 mm; to `COC(=O)[C@H]1[C@H](C(=O)OC)[C@H](C(=O)c2ccc(F)cc2)N2N=CC=C[C@@H]12`, 29 mm; to `COC(=O)[C@H]1[C@H](C(=O)OC)[C@H](C(=O)c2ccc(C)cc2)N2N=CC=C[C@@H]12`, 47 mm.
Consider `O=C(C[n+]1ccccn1)c1ccc(Cl)cc1.[Br-]`, for which the “Diameter of inhibition zone” value is listed as 36 mm.

In another experiment the test system is Pseudomonas aeruginosa. Description: Antibacterial activity Pseudomonas aeruginosa after 24 hrs at 30 degC by agar diffusion technique. It counts as functional.
Details: not given
The essentials: as §1
Regarding `Cc1ccc(C(=O)C[n+]2ccccn2)cc1.[Br-]`, the “Diameter of inhibition zone” value came to 20 mm.
Take `O=C(c1ccc(Cl)cc1)[C@H]1[C@@H]2C(=O)N(c3ccccc3)C(=O)[C@@H]2[C@@H]2C=CC=NN21`: the “Diameter of inhibition zone” value was 18 mm.
Still for that read-out and setting: to `COC(=O)c1c(C(=O)OC)c2cccnn2c1C(=O)c1ccc(F)cc1` belongs 15 mm.
On the same count and under the same terms, to `COC(=O)[C@@H]1[C@H](C(=O)OC)[C@H](C(=O)c2ccc(F)cc2)N2N=CC=C[C@@H]12` belongs 18 mm.
Still for that read-out and setting: to `O=C(c1ccc(F)cc1)[C@H]1[C@@H]2C(=O)N(c3ccccc3)C(=O)[C@@H]2[C@@H]2C=CC=NN21` belongs 16 mm; to `Cc1ccc(C(=O)[C@@H]2C[C@H](C#N)[C@@H]3C=CC=NN23)cc1`, 19 mm; to `CCOC(=O)c1cc(C(=O)c2ccc(C)cc2)n2ncccc12`, 18 mm.
With `COC(=O)[C@H]1[C@H](C(=O)OC)[C@H](C(=O)c2ccc(F)cc2)N2N=CC=C[C@@H]12`, the “Diameter of inhibition zone” value was determined as 17 mm.
For `COC(=O)[C@H]1[C@H](C(=O)OC)[C@H](C(=O)c2ccc(C)cc2)N2N=CC=C[C@@H]12`, the “Diameter of inhibition zone” value is reported as 17 mm.
The same measure, in the same setting: to `O=C(C[n+]1ccccn1)c1ccc(Cl)cc1.[Br-]` belongs 20 mm.

The subject of the next experiment is Staphylococcus aureus. Description: Antibacterial activity Staphylococcus aureus ATCC 25923 at 30 ug/disk after 24 hrs at 30 degC by agar diffusion technique. It counts as functional. The conditions noted are these: ATCC 25923, 24 h, read-out: Diameter of inhibition zone. A digest of the protocol:
as §1
Take `O=C(N[C@H](CO)[C@H](O)c1ccc([N+](=O)[O-])cc1)C(Cl)Cl` [CHLORAMPHENICOL]: the zone of inhibition at 30 µg/disc was 30 mm.

The next experiment concerns Micrococcus luteus. Description: Antibacterial activity Sarcina lutea ATCC 9341 after 24 hrs at 30 degC by agar diffusion technique.
Details: not given
It is filed as functional. The essentials:
as §1
As for `Cc1ccc(C(=O)C[n+]2ccccn2)cc1.[Br-]`, the “Diameter of inhibition zone” value came to 81 mm.
As for `O=C(c1ccc(Cl)cc1)[C@H]1[C@@H]2C(=O)N(c3ccccc3)C(=O)[C@@H]2[C@@H]2C=CC=NN21`, the “Diameter of inhibition zone” value was 54 mm.
Still for that read-out and setting: to `COC(=O)c1c(C(=O)OC)c2cccnn2c1C(=O)c1ccc(F)cc1` belongs 52 mm; to `COC(=O)[C@@H]1[C@H](C(=O)OC)[C@H](C(=O)c2ccc(F)cc2)N2N=CC=C[C@@H]12`, 60 mm; to `O=C(c1ccc(F)cc1)[C@H]1[C@@H]2C(=O)N(c3ccccc3)C(=O)[C@@H]2[C@@H]2C=CC=NN21`, 63 mm.
On the same count and under the same terms, to `Cc1ccc(C(=O)[C@@H]2C[C@H](C#N)[C@@H]3C=CC=NN23)cc1` belongs 67 mm.
On the same count and under the same terms, to `CCOC(=O)c1cc(C(=O)c2ccc(C)cc2)n2ncccc12` belongs 56 mm.
Consider `COC(=O)[C@H]1[C@H](C(=O)OC)[C@H](C(=O)c2ccc(F)cc2)N2N=CC=C[C@@H]12`, for which the “Diameter of inhibition zone” value is listed as 51 mm.
For `COC(=O)[C@H]1[C@H](C(=O)OC)[C@H](C(=O)c2ccc(C)cc2)N2N=CC=C[C@@H]12`, the “Diameter of inhibition zone” value stood at 59 mm.
For `O=C(C[n+]1ccccn1)c1ccc(Cl)cc1.[Br-]`, the “Diameter of inhibition zone” value amounted to 57 mm.
